Assay results published in ChEMBL document CHEMBL4808227, “Induction of apoptosis, cytotoxicity and radiosensitization by novel 3,4-dihydroquinazolinone derivatives” (Bioorg Med Chem Lett, 2021).
One block for each molecule: values may come before it. The source made the active and inactive calls. The calls are words filed in the database; no cut-off is given here.

Assays:
HepG2 [1] = experiment: Cytotoxicity against human HepG2 cells measured after 24 hrs by MTT assay; type: functional, cell-based; conditions: HepG2, 24 h
Procedure, shortened: (§1)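 MTT viability assay on HepG-2 and MCF-7 cells with serial dilutions of compound for 24 hr. Viability is expressed as percent of untreated cells (taken as 100%). IC50 is the concentration inhibiting growth by 50%, mean ± SD of three independent experiments.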

MCF7 [2] = experiment: Cytotoxicity against human MCF7 cells measured after 24 hrs by MTT assay; type: functional, cell-based; conditions: MCF7, 24 h; procedure, shortened: as §1
HepG2 [3] = experiment: Induction of apoptosis in human HepG2 cells assessed as viable cells by Annexin V-FITC/propidium iodide staining based flow cytometric analysis (reference value: 94.4 %); type: functional
HepG2 [4] = experiment: Induction of apoptosis in human HepG2 cells assessed as necrotic cells by Annexin V-FITC/propidium iodide staining based flow cytometric analysis (reference value: 0.007 %); type: functional
HepG2 [5] = experiment: Induction of apoptosis in human HepG2 cells assessed as late apoptotic cells by Annexin V-FITC/propidium iodide staining based flow cytometric analysis (reference value: 0.507 %); type: functional
HepG2 [6] = experiment: Induction of apoptosis in human HepG2 cells assessed as early apoptotic cells by Annexin V-FITC/propidium iodide staining based flow cytometric analysis (reference value: 5.06 %); type: functional
[7] = biological target: Epidermal growth factor receptor (Homo sapiens, UniProt P00533); experiment: Inhibition of EGFR (unknown origin)
[8] = Downregulation of Survivin mRNA expression in human HepG2 cells by real time RT-PCR analysis relative to control; type: functional
Procedure, shortened: (§2)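 HepG-2 cells were treated with compound. Survivin, XIAP and p21 mRNA were quantified by real-time RT-PCR, with each triplicate's Ct normalized to GAPDH. Expression is relative to control.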

[9] = Downregulation of XIAP mRNA expression in human HepG2 cells by real time RT-PCR analysis relative to control; type: functional; procedure, shortened: as §2
[10] = Upregulation of p21 mRNA expression in human HepG2 cells by real time RT-PCR analysis relative to control; type: functional; procedure, shortened: as §2
HepG2 [11] = experiment: Induction of apoptosis in human HepG2 cells assessed as increase in caspase-3 level by ELISA relative to control; type: functional
Procedure, shortened: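 HepG-2 cells were treated with compound, with DMSO-treated cells as control. Caspase-3 secreted into the culture medium was measured by ELISA, given as mean ± SD, n = 3.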

HepG2 [12] = experiment: Cell cycle arrest in human HepG2 cells assessed as accumulation of cells at G2/M phase measured by flow cytometry ( Rvb = 21.7%); type: functional
HepG2 [13] = experiment: Cell cycle arrest in human HepG2 cells assessed as accumulation of cells at S phase measured by flow cytometry (reference value: 6.08%); type: functional
HepG2 [14] = experiment: Cell cycle arrest in human HepG2 cells assessed as accumulation of cells at G0/G1 phase measured by flow cytometry (reference value: 71.6%); type: functional
HepG2 [15] = experiment: Radiosensitizing activity against human HepG2 cells assessed as reduction in cell viability pretreated with compound followed by exposure to 8 Gy gamma irradiation and measured by MTT assay; type: functional, cell-based; conditions: HepG2, light or radiation study
Procedure, shortened: (§3)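 HepG-2 and MCF-7 cells containing compound received a single dose of 8 Gy gamma radiation. Cytotoxicity was then measured, with IC50 as the mean ± SD of three independent experiments.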

MCF7 [16] = experiment: Radiosensitizing activity against human MCF7 cells assessed as reduction in cell viability pretreated with compound followed by exposure to 8 Gy gamma irradiation and measured by MTT assay; type: functional, cell-based; conditions: MCF7, light or radiation study; procedure, shortened: as §3
HepG2 [17] = experiment: Radiosensitizing activity against human HepG2 cells assessed as downregulation of Survivin mRNA expression pretreated with compound followed by exposure to 8 Gy gamma irradiation by real time RT-PCR analysis; type: functional, cell-based
HepG2 [18] = experiment: Radiosensitizing activity against human HepG2 cells assessed as downregulation of XIAP mRNA expression pretreated with compound followed by exposure to 8 Gy gamma irradiation by real time RT-PCR analysis; type: functional, cell-based

Sequence of Epidermal growth factor receptor (P00533 whole entry): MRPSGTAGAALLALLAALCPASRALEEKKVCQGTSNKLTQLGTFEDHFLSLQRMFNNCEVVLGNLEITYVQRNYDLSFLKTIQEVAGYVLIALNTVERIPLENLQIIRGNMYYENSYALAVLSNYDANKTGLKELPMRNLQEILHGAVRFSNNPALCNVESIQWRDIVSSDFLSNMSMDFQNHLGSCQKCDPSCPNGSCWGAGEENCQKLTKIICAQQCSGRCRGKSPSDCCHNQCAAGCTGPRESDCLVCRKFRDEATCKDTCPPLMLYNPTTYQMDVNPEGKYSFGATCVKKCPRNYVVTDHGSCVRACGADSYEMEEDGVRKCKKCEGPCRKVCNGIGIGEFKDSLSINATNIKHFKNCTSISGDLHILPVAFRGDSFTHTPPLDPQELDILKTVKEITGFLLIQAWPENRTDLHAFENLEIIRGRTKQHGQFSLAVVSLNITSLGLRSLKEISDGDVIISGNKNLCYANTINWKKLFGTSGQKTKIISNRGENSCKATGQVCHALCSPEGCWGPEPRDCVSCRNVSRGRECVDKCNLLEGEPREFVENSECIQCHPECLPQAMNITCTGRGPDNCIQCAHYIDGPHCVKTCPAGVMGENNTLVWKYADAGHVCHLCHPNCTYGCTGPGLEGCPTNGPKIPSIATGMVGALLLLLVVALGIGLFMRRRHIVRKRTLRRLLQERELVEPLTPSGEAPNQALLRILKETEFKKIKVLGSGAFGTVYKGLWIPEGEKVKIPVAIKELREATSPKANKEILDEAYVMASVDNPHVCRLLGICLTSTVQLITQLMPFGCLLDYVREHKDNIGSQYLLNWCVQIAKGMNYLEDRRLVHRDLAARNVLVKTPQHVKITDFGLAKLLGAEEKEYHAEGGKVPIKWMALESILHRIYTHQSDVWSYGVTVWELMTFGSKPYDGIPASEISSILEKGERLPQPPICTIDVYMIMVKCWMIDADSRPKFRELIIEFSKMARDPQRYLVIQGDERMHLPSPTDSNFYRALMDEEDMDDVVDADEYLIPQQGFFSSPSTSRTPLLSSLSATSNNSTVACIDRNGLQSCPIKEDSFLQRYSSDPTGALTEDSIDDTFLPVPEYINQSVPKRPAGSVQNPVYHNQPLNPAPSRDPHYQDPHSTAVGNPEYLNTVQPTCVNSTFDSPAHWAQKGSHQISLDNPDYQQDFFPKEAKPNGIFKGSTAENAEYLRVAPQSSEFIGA

SMILES: CCS(=O)(=O)Nc1ccc(/C(C)=N/NC(=O)CSc2nc3ccccc3c(=O)n2Cc2ccc3c(c2)OCO3)cc1
IC50 (HepG2 [1]): 9.08 µM | IC50 (MCF7 [2]): 13.9 µM

SMILES: C#Cc1cccc(Nc2ncnc3cc(OCCOC)c(OCCOC)cc23)c1 [ERLOTINIB]
IC50 (MCF7 [2]): 12.4 µM

SMILES: NNC(=O)CSc1nc2ccccc2c(=O)n1Cc1ccc2c(c1)OCO2
IC50 (HepG2 [1]): 8.15 µM | IC50 (MCF7 [2]): 20.7 µM

SMILES: O=C(CSc1nc2ccccc2c(=O)n1Cc1ccc2c(c1)OCO2)Nc1ccccc1Cl
IC50 (HepG2 [1]): 17.9 µM | IC50 (MCF7 [2]): 10.3 µM

SMILES: O=C(CSc1nc2ccccc2c(=O)n1Cc1ccc2c(c1)OCO2)Nc1ccc(Br)cc1
IC50 (HepG2 [1]): 11.1 µM | IC50 (MCF7 [2]): 20.4 µM

IC50 [7]: 1.03 µM
SMILES: O=C(CSc1nc2ccccc2c(=O)n1Cc1ccc2c(c1)OCO2)Nc1ccc(Br)cc1Br
Activity (HepG2 [3]): 86.6% | Activity (HepG2 [4]): 0.02% | Activity (HepG2 [5]): 0.16% | Activity (HepG2 [6]): 15.4% | IC50 (HepG2 [1]): 4.01 µM | IC50 (MCF7 [2]): 14.9 µM | inhibition (INH) [8]: 50% | inhibition (INH) [9]: 50% | Activity [10]: 400% | Activity (HepG2 [11]): 50% | Activity (HepG2 [12]): 85.8% | Activity (HepG2 [13]): 2.32% | Activity (HepG2 [14]): 0.06% | IC50 (HepG2 [15]): 1.76 µM | IC50 (MCF7 [16]): 4.91 µM | Activity (HepG2 [17]): Active | Activity (HepG2 [18]): Active

SMILES: COc1cccc2c1C(=O)c1c(O)c3c(c(O)c1C2=O)C[C@@](O)(C(=O)CO)C[C@@H]3O[C@H]1C[C@H](N)[C@H](O)[C@H](C)O1 [DOXORUBICIN]
IC50 (HepG2 [1]): 8.9 µM

SMILES: Cc1ccc(S(=O)(=O)NNC(=O)CSc2nc3ccccc3c(=O)n2Cc2ccc3c(c2)OCO3)cc1
IC50 (HepG2 [1]): 28.2 µM | IC50 (MCF7 [2]): 49.8 µM

SMILES: O=C(CSc1nc2ccccc2c(=O)n1Cc1ccc2c(c1)OCO2)Nc1cc(Cl)c(Cl)cc1Cl
IC50 (HepG2 [1]): 12.1 µM | IC50 (MCF7 [2]): 26.1 µM

SMILES: O=c1c2ccccc2[nH]c(=S)n1Cc1ccc2c(c1)OCO2
IC50 (HepG2 [1]): 27.3 µM | IC50 (MCF7 [2]): 26.6 µM

SMILES: O=C(CSc1nc2ccccc2c(=O)n1Cc1ccc2c(c1)OCO2)NNC(=S)Nc1ccc(S(=O)(=O)Nc2ccc(Cl)nn2)cc1
IC50 (HepG2 [1]): 9.34 µM | IC50 (MCF7 [2]): 46 µM

SMILES: O=C(CSc1nc2ccccc2c(=O)n1Cc1ccc2c(c1)OCO2)NNS(=O)(=O)c1ccccc1
IC50 (HepG2 [1]): 22.2 µM | IC50 (MCF7 [2]): 88.9 µM

IC50 [7]: 0.147 µM
SMILES: CCS(=O)(=O)NNC(=O)CSc1nc2ccccc2c(=O)n1Cc1ccc2c(c1)OCO2
Activity (HepG2 [3]): 86.1% | Activity (HepG2 [4]): 0.012% | Activity (HepG2 [5]): 0.4% | Activity (HepG2 [6]): 13.5% | IC50 (HepG2 [1]): 8.76 µM | IC50 (MCF7 [2]): 15.3 µM | inhibition (INH) [8]: 50% | inhibition (INH) [9]: 50% | Activity [10]: 500% | Activity (HepG2 [11]): 50% | Activity (HepG2 [12]): 94.2% | Activity (HepG2 [13]): 2.45% | Activity (HepG2 [14]): 0.039% | IC50 (HepG2 [15]): 2.25 µM | IC50 (MCF7 [16]): 5.93 µM | Activity (HepG2 [17]): Active | Activity (HepG2 [18]): Active

SMILES: CC(=O)Nc1ccc(S(=O)(=O)NNC(=O)CSc2nc3ccccc3c(=O)n2Cc2ccc3c(c2)OCO3)cc1
IC50 (HepG2 [1]): 33.9 µM | IC50 (MCF7 [2]): 11.4 µM

SMILES: O=C(CSc1nc2ccccc2c(=O)n1Cc1ccc2c(c1)OCO2)Nc1ccc(F)cc1
IC50 (HepG2 [1]): 7.18 µM | IC50 (MCF7 [2]): 14.5 µM

IC50 [7]: 0.207 µM
SMILES: O=C(CSc1nc2ccccc2c(=O)n1Cc1ccc2c(c1)OCO2)Nc1ccccc1F
Activity (HepG2 [3]): 84.5% | Activity (HepG2 [4]): 0.02% | Activity (HepG2 [5]): 0.762% | Activity (HepG2 [6]): 12.6% | IC50 (HepG2 [1]): 2.46 µM | IC50 (MCF7 [2]): 5.86 µM | inhibition (INH) [8]: 50% | inhibition (INH) [9]: 50% | Activity [10]: 400% | Activity (HepG2 [11]): 100% | Activity (HepG2 [12]): 92.9% | Activity (HepG2 [13]): 0.071% | Activity (HepG2 [14]): 0% | IC50 (HepG2 [15]): 1.56 µM | IC50 (MCF7 [16]): 3.06 µM | Activity (HepG2 [17]): Active | Activity (HepG2 [18]): Active

IC50 [7]: 0.754 µM
SMILES: O=C(CSc1nc2ccccc2c(=O)n1Cc1ccc2c(c1)OCO2)Nc1ccc(I)cc1
Activity (HepG2 [3]): 92.5% | Activity (HepG2 [4]): 0.024% | Activity (HepG2 [5]): 0.308% | Activity (HepG2 [6]): 7.12% | IC50 (HepG2 [1]): 13.2 µM | IC50 (MCF7 [2]): 6.84 µM | inhibition (INH) [8]: 50% | inhibition (INH) [9]: 50% | Activity [10]: 200% | Activity (HepG2 [11]): 50% | Activity (HepG2 [12]): 87.8% | Activity (HepG2 [13]): 2.73% | Activity (HepG2 [14]): 0.042% | IC50 (HepG2 [15]): 4.32 µM | IC50 (MCF7 [16]): 4.69 µM | Activity (HepG2 [17]): Active | Activity (HepG2 [18]): Active

SMILES: O=C(CSc1nc2ccccc2c(=O)n1Cc1ccc2c(c1)OCO2)NNC(=S)Nc1ccc(S(=O)(=O)Nc2ccccn2)cc1
IC50 (HepG2 [1]): 36.9 µM | IC50 (MCF7 [2]): 3.87 µM

SMILES: CCC(=O)Nc1ccc(S(=O)(=O)Nc2ccc(/C(C)=N/NC(=O)CSc3nc4ccccc4c(=O)n3Cc3ccc4c(c3)OCO4)cc2)cc1
IC50 (HepG2 [1]): 4.21 µM | IC50 (MCF7 [2]): 15.1 µM

SMILES: O=C(CSc1nc2ccccc2c(=O)n1Cc1ccc2c(c1)OCO2)Nc1cccc(F)c1
IC50 (HepG2 [1]): 8.51 µM | IC50 (MCF7 [2]): 7.6 µM
